One test deals with MCF7. The experiment in a line: Antiproliferative activity against human MCF7 cells assessed as inhibition of cell growth rate at 10 uM measured after 48 hrs by MTT assay. Format: functional. The procedure, abridged: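 MCF-7 cells in DMEM with 10% FBS exposed to a single 10 µM concentration for 48 h. Read-out by MTT (0.5 mg/ml, 4 h, DMSO dissolution, A570). Inhibition rate given versus untreated control as mean ± SD, n = 3.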

A further test has as its system HepG2. The experiment in a line: Anticancer activity against human HepG2 cells assessed as inhibition of cell proliferation measured after 48 hrs by MTT assay. The class given is functional, cell-based. To be noted: HepG2, 48 h. Put shortly:
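Cells seeded at ~5,000/well, grown 24 h to partial monolayer, then exposed 48 h at 37°C, 5% CO2 to 0.5, 1, 2, 4, 10 and 20 µM (DMSO ≤0.1%). MTT final 0.5 mg/ml for 4 h, formazan dissolved in DMSO, A570. Survival expressed as % of untreated control; IC50 from dose-response curves; three independent experiments. MDA-MB-231, MCF-7, HepG2 in DMEM; A549 and LO-2 in RPMI-1640; 10% FBS.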
Background: Tetrazolium assays rely on reduction of a dye to a coloured formazan, in cell work by metabolically active cells.

For a further test, the system named is MDA-MB-231. The experiment in a line: Induction of intracellular reactive oxygen species generation in human MDA-MB-231 cells at 1 uM measured after 24 hrs by DCFH-DA staining based flow cytometry analysis relative to control. Format: functional. The procedure, abridged:
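MDA-MB-231 cells at 2×10^5 cells/well, grown 24 h, exposed 24 h to compound (1, 1.5, 2 µM) or DMSO control. Cells then took up DCFH-DA for 30 min at 37°C in the dark, were PBS-washed, resuspended in serum-free medium and analysed by flow cytometry. Relative DCF level vs control; mean ± SD, n = 3.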
In general terms: A flow cytometer gives signals particle by particle.

Usually inhibition stands for the percentage by which the read-out fell short of the control. As usually defined, the IC50 is the midpoint of a concentration-inhibition curve. As for `COc1cc2cc(N)c(=O)oc2cc1OCCCOc1no[n+]([O-])c1S(=O)(=O)c1ccccc1`, the inhibition at 10 µM in the test with MCF7 was 91.5%. Also, the 50% inhibitory concentration (IC50) in the test with HepG2 came to 2.81 µM. For the same molecule, the “fold change (FC)” value in the test on MDA-MB-231 turned out to be 1.31.

Values taken from ChEMBL document CHEMBL4765333, “Novel NO-releasing scopoletin derivatives induce cell death via mitochondrial apoptosis pathway and cell cycle arrest” (Eur J Med Chem, 2020).
